Data published in the RNAGym collection of RNA variant scans (doi:10.1126/science.aae0568).
This sample holds only a part of the variants without activity.

B1: tRNA (parent)
chain: GUUCCGUUGGCGUAAUGGUAACGCGUCUCCCUCCUAAGGAGAAGACUGCGGGUUCGAGUCCCGUACGGAACG

Variants of: B1
Assay: yeast fitness relative to wild type (ratio to wild type); higher = fitter; tRNA-Arg(CCU), competitive growth, 37 C, YPD
Summary of the method: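 Variants of the tRNA-Arg(CCU) gene were chemically synthesised with a 3% per-site mutation rate across 69 sites and placed at the native genomic locus in Saccharomyces cerevisiae. Six parallel replicates of the pooled strains were competed in YPD at 37°C for 24 hours, and gene amplicons from the start and end populations were read by 100-nucleotide paired-end sequencing. Darwinian fitness relative to wild type was derived from changes in genotype frequencies. Genotypes required ≥ 100 starting reads, and estimates < 0.5 were set to 0.5.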

| Variant | yeast fitness |
| --- | --- |
| C11A A36C A43G G50C | ≤ 0.5 |
| C11A A20G C55U C61A | ≤ 0.5 |
| C11A A42U G44C U54A C62U A65G | ≤ 0.5 |
| C11A A36G A43C | 0.58 |
| C11A A15G C61U A65U | ≤ 0.5 |
| G10C U32A A43C C49A | ≤ 0.5 |
| C11A A21G C34U A37G U47C A57G C62U | ≤ 0.5 |
| C11A A36U A40C | ≤ 0.5 |
| G10U G17A C29G C55G C60U | ≤ 0.5 |
| G10C U28G C33G C49U A69U | ≤ 0.5 |
| G10C U26A C61G A70C | ≤ 0.5 |
| C11A A42G A43U C46U C62U | 0.582 |
| G10C U26C C55U | 0.507 |
| G10C U16A C30U | 0.54 |
| G10C U16A C30U A57G | 0.646 |
| C11A A43G | 0.621 |
| G10C U35G A69C | ≤ 0.5 |
| G10C U19A C24U | 0.531 |
| C11A A42U | 0.724 |
| C11A A14C C34A | 0.58 |
| C11A A14G | 0.628 |
| C11A A40G | 0.602 |
| C11A A37U U54C | 0.678 |
| C11A A21C C34A A57U C61A | 0.539 |

| Variant | yeast fitness |
| --- | --- |
| G10C U26A C49U C55G C60G | ≤ 0.5 |
| C11A A15G C31A C60A | ≤ 0.5 |
| C11A A14G C24U G41C C55G | 0.581 |
| G10U A69U | 0.864 |
| C11A A20C C29U U47C A70U | ≤ 0.5 |
| C11A A20U C29U C33G C62A A70U | ≤ 0.5 |
| C11A A14G C29U A65C | ≤ 0.5 |
| C11A A21C U26G A65G A69C | 0.525 |
| C11A A14U C30G | ≤ 0.5 |
| C11A A21G C34U A37G G58A | ≤ 0.5 |
| G10U G17A C24A C62U C66U | ≤ 0.5 |
| G10C U32C C33A A45U | ≤ 0.5 |
| C11A A20G G39A G51A U53A G63C | 0.545 |
| C11A A20C C29U | 0.564 |
| C11A A37G A40G A43G G52C U59G | ≤ 0.5 |
| C11A A36G C62U | 0.539 |
| C11A A15G A20G A37C G50A G67C | ≤ 0.5 |
| G10C U53A C66U | ≤ 0.5 |
| G10C U35G C62G | 0.52 |
| C11A A43G U47C A65C | ≤ 0.5 |
| C11A A21C C31A C62U | ≤ 0.5 |
| C11A A20U C61U | 0.558 |
| C11A A21U C30A A45U C49U C55U | ≤ 0.5 |
| C11A A15C U54C C66G | ≤ 0.5 |

| Variant | yeast fitness |
| --- | --- |
| G10C U32A C61G A70U | ≤ 0.5 |
| C11A A43U A45C U53C | ≤ 0.5 |
| G10C U32A A36G | ≤ 0.5 |
| C11A A20U U47C | ≤ 0.5 |
| C11A A21C U64A | 0.688 |
| C11A A21U A43U | ≤ 0.5 |
| G10U A20C C34A U53A U54G | ≤ 0.5 |
| C11A A21U C49A | ≤ 0.5 |
| C11A A37G | 0.566 |
| C11A A37U | 0.587 |
| C11A A15G C61U | 0.528 |
| C11A A40G U53C | 0.619 |
| G10U A14U | ≤ 0.5 |
| G10U A15U C31G G50C U59C | ≤ 0.5 |
| G10C U26A A43G C60U C62U A70C | ≤ 0.5 |
| G10C U26A C31U | 0.578 |
| C11A A14U C30U C33A A36U A57G A69G | ≤ 0.5 |
| C11A A42C G50C A57C C61G | ≤ 0.5 |
| C11A A20U U32C | 0.733 |
| G10C U64C | 0.618 |
| C11A A42G U53G | ≤ 0.5 |
| G10C U19G C29U U54A | ≤ 0.5 |
| G10C U28G G39A C49A C55U | ≤ 0.5 |
| C11A A14U U59C C62U | ≤ 0.5 |

| Variant | yeast fitness |
| --- | --- |
| G10C U19C A65G A70C | ≤ 0.5 |
| C11A A37U G48A | ≤ 0.5 |
| C11A A21C C31A | 0.567 |
| C11A A43G C61U | ≤ 0.5 |
| G10U A14U G44C | 0.646 |
| C11A A37G C49A | 0.653 |
| C11A A21G C34U A37G G52C A57U A69U | ≤ 0.5 |
| C11A A21C C31A C55G | ≤ 0.5 |
| C11A A21C C55U | ≤ 0.5 |
| C11A A20U C33U C34U G48A C66U | 0.557 |
| C11A A21U G41A | ≤ 0.5 |
| G10C U35G C66U | ≤ 0.5 |
| C11A A43U C46U U47G | 0.565 |
| G10U G12A A43C A69G | 0.566 |
| C11A A15G C49U C66U | ≤ 0.5 |
| G10C U13C U32G | ≤ 0.5 |
| C11A A21C G39C | ≤ 0.5 |
| C11A A15C C24G G58A | ≤ 0.5 |
| C11A A15U A20G | ≤ 0.5 |
| C11A A21U A43U A57G | ≤ 0.5 |
| C11A A20G C62U C66A | ≤ 0.5 |
| C11A A21C G51C U59G | ≤ 0.5 |
| C11A A20U U32C G68C | ≤ 0.5 |
| G10C U54A | ≤ 0.5 |

| Variant | yeast fitness |
| --- | --- |
| G10C U54G | ≤ 0.5 |
| G10U C11G C24U C34U C46A | ≤ 0.5 |
| C11A A15U C34A G39C A40C G56C C61G C62G G68C | ≤ 0.5 |
| C11A A43G G50C | ≤ 0.5 |
| C11A A20U C27U U47C G50A | 0.618 |
| C11A A21U U54G | ≤ 0.5 |
| C11A A15C C24A C27A G41C G56A | 0.542 |
| C11A A15G C34G G52C C61U | ≤ 0.5 |
| C11A A20U U28A C60G | 0.521 |
| C11A A15U A20C C34G | ≤ 0.5 |
| C11A A36G | 0.646 |
| C11A A36U | 0.559 |
| C11A A37C C49G C66A | ≤ 0.5 |
| G10C U47A A57C | ≤ 0.5 |
| G10U A20C A57G | 0.511 |
| C11A A21C C31A G58A | ≤ 0.5 |
| C11A A36U C61U A65U | ≤ 0.5 |
| C11A A14U C24U C34G U35A A36C C61A | ≤ 0.5 |
| C11A A20G U59G | ≤ 0.5 |
| C11A A21C A37C A40C A69C | ≤ 0.5 |
| C11A A20U C30G A45C G48A | ≤ 0.5 |
| C11A A15G A20G C24U A37C G50A G67C | ≤ 0.5 |
| C11A A15C A57G C61U | ≤ 0.5 |
| G10U U16A G25A C49U G50C | ≤ 0.5 |

| Variant | yeast fitness |
| --- | --- |
| C11A A14G U19G A43C U53A C66U | 0.601 |
| G10U C66U | 0.794 |
| G10C U26A C49U | ≤ 0.5 |
| G10C U26A | 0.71 |
| C11A A42C A65U C66U | 0.623 |
| G10C U13C U53C | 0.512 |
| C11A A42G U64A G67A | ≤ 0.5 |
| C11A A14U C30U C33A A36U A57G | ≤ 0.5 |
| C11A A37U G67A | ≤ 0.5 |
| G10U G17A C24A C61G | ≤ 0.5 |
| C11A A20G C62A G67A | ≤ 0.5 |
| G10C U26C A45G C49U C55G | ≤ 0.5 |
| G10C U32C A42C | ≤ 0.5 |
| C11A A15U C30A A42C | ≤ 0.5 |
| C11A A20G | 0.556 |
| C11A A20U | 0.681 |
| G10U U32A G38C U64C | ≤ 0.5 |
| G10C U35A A37U A43G | ≤ 0.5 |
| G10U C27G G39A G67A | ≤ 0.5 |
| C11A A14U A21C C46U U53C A65G | 0.575 |
| C11A A15C C24G C61A A69C | ≤ 0.5 |
| C11A A37C C49G | ≤ 0.5 |
| G10C U32C A42C G68C | ≤ 0.5 |
| C11A A36C G56C | 0.614 |

| Variant | yeast fitness |
| --- | --- |
| G10C U16C A20G | ≤ 0.5 |
| C11A A21C U26G A69C | ≤ 0.5 |
| G10C U28G C33G C49U | ≤ 0.5 |
| G10C U26A G38A A40U | ≤ 0.5 |
| C11A A21U A43U G58C C60A C66U | 0.563 |
| G10C U32A G38C U64C | ≤ 0.5 |
| C11A A37U C49G C60G C62G | ≤ 0.5 |
| C11A A15U A20C C34G A65C | ≤ 0.5 |
| C11A A43G U64A | 0.601 |
| C11A A20C C24U C55G | 0.617 |
| G10C U35G A43C U47C C55U | ≤ 0.5 |
| C11A A21U G41A G58A A65G | ≤ 0.5 |
| C11A A15G G58C | 0.505 |
| C11A A14G C31G C34G | ≤ 0.5 |
| C11A A21U C27A U35G | ≤ 0.5 |
| G10C U16G C31A U32G C55U | ≤ 0.5 |
| G10C U19A | 0.612 |
| G10C U19G | 0.552 |
| C11A A20G C62A | 0.605 |
| C11A A21U | 0.606 |
| C11A A21C | 0.557 |
| C11A A14U A42G C62A C66U | ≤ 0.5 |
| C11A A21C C30U | 0.678 |
